In ChEMBL document CHEMBL4138263, “Taburnaemines A-I, Cytotoxic Vobasinyl-Iboga-Type Bisindole Alkaloids from Tabernaemontana corymbosa” (J Nat Prod, 2018):
pIC50: −log10 of the molar value.

Key:
Type in all cases: functional, cell-based
[1] = system: KB; assay: Antiproliferative activity against human KB cells after 72 hrs by sulforhodamine B assay
Outline: (§1)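 Cells grown in RPMI-1640 with 2 mM L-glutamine, 25 mM HEPES, 10% FBS, streptomycin and penicillin; seeded at 4000–12 000 cells per well and exposed to compounds for 72 h. Fixed in 10% trichloroacetic acid, stained with 0.04% SRB, bound dye dissolved in 10 mM Tris base, absorbance read at 515 nm. IC50 from at least three independent experiments run in duplicate.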

[2] = Antiproliferative activity against human KBVIN cells after 72 hrs by sulforhodamine B assay; outline: as §1
[3] = system: A549; assay: Antiproliferative activity against human A549 cells after 72 hrs by sulforhodamine B assay; conditions: A549, 72 h; outline: as §1
[4] = system: MDA-MB-231; assay: Antiproliferative activity against human MDA-MB-231 cells after 72 hrs by sulforhodamine B assay; conditions: MDA-MB-231, 72 h; outline: as §1
[5] = system: MCF7; assay: Antiproliferative activity against human MCF7 cells after 72 hrs by sulforhodamine B assay; conditions: MCF7, 72 h; outline: as §1

Structure (SMILES)	pIC50 [1]	pIC50 [3]	pIC50 [4]	pIC50 [5]	pIC50 [2]
C/C=C1/CN(C)[C@H]2Cc3c([nH]c4ccccc34)[C@H](c3cc4c5c([nH]c4cc3OC)[C@]3(C(=O)OC)C[C@@H]4C[C@H](CC)[C@@H]3N(CC5)[C@@H]4CC(C)=O)C[C@H]1[C@]2(CO)C(=O)OC	5.30	5.25	5.32	5.21	5.29
C/C=C1/CN(C)[C@H]2Cc3c([nH]c4ccccc34)C(c3c(OC)ccc4c5c([nH]c34)[C@]3(C(=O)OC)C[C@@H]4C[C@H](CC)[C@@H]3N(CC5)C4)C[C@H]1[C@@H]2C(=O)OC (stereo not given in full)	5.30	5.36	5.28	5.25	5.39
CC[C@H]1C[C@@H]2C[C@@]3(C(=O)OC)c4[nH]c5c([C@@H]6C[C@H]7[C@@]8(C(=O)OC)CO[C@H](N(C)[C@H]8Cc8c6[nH]c6ccccc86)[C@@]76O[C@H]6C)c(OC)ccc5c4CCN(C2=O)[C@@H]13	5.24	5.23	5.09	5.08	5.24
C/C=C1/CN(C)[C@H]2Cc3c([nH]c4ccccc34)[C@H](c3c(OC)ccc4c5c([nH]c34)[C@]3(C(=O)OC)C[C@H]4C[C@H](CC)[C@@H]3N3C[C@@H]5O[C@H]43)C[C@H]1[C@]2(CO)C(=O)OC	5.32	5.28	5.32	5.25	5.33
C/C=C1/CN2COC[C@@]3(C(=O)OC)[C@@H]1C[C@@H](c1cc4c5c([nH]c4cc1OC)[C@]1(C(=O)OC)C[C@@H]4C[C@H](CC)[C@@H]1N(CC5)C4)c1[nH]c4ccccc4c1C[C@H]23	5.37	5.37	5.35	5.32	5.36
C/C=C1/CN2COC[C@]3(C(=O)OC)[C@@H]1C[C@@H](c1c(OC)ccc4c1N=C1[C@]5(C(=O)OC)C[C@H]6C[C@H](CC)[C@@H]5N(CC[C@]14O)C6)c1[nH]c4ccccc4c1C[C@H]23	5.35	5.31	5.09	5.19	5.33
C/C=C1/CN2COC[C@]3(C(=O)OC)[C@@H]1C[C@@H](c1c(OC)ccc4c5c([nH]c14)[C@]1(C(=O)OC)C[C@H]4C[C@H](CC)[C@@H]1N(CC5)[C@@H]4CO)c1[nH]c4ccccc4c1C[C@H]23	5.32	5.33	5.29	5.22	5.31
C/C=C1/CN(C)[C@H]2Cc3c([nH]c4ccccc34)[C@H](c3cc4c(cc3OC)N=C3[C@]5(C(=O)OC)C[C@H]6C[C@H](CC)[C@@H]5N(CC[C@@]34O)C6)C[C@H]1[C@]2(CO)C(=O)OC	5.57	5.51	5.55	5.52	5.59
CC[C@H]1C[C@@H]2C[C@@]3(C(=O)OC)c4[nH]c5c([C@@H]6C[C@H]7[C@@]8(C(=O)OC)CO[C@H](N(C)[C@H]8Cc8c6[nH]c6ccccc86)[C@]76O[C@@H]6C)c(OC)ccc5c4CCN([C@@H]2CC(C)=O)[C@@H]13	< 5.00	< 5.00	< 5.00	< 5.00	< 5.00
C/C=C1/CN(C)[C@H]2Cc3c([nH]c4ccccc34)[C@H](c3cc4c5c([nH]c4cc3OC)[C@]3(C(=O)OC)C[C@@H]4C[C@H](CC)[C@@H]3N(CC5)[C@@H]4CC(C)=O)C[C@H]1[C@@]2(CO)C(=O)OC	5.34	5.36	5.49	5.36	5.36
C/C=C1/CN(C)[C@H]2Cc3c([nH]c4ccccc34)[C@H](c3cc4[nH]c5c(c4cc3OC)CCN3C[C@H]4C[C@H](CC)[C@H]3[C@H]5C4)C[C@H]1[C@@H]2C(=O)OC	5.32	5.37	5.35	5.33	5.36
CC(=O)O[C@H]1C(=O)[C@@]2(C)[C@H]([C@H](OC(=O)c3ccccc3)[C@]3(O)C[C@H](OC(=O)[C@H](O)[C@@H](NC(=O)c4ccccc4)c4ccccc4)C(C)=C1C3(C)C)[C@]1(OC(C)=O)CO[C@@H]1C[C@@H]2O [PACLITAXEL]	8.44	8.35	8.15	8.06	5.63

Further compounds by rising pIC50 [1], results first:

pIC50 [1]	pIC50 [3]	pIC50 [4]	pIC50 [5]	Structure (SMILES)	pIC50 [2]
5.13	5.07	5.11	< 5.00	CC[C@H]1C[C@@H]2C[C@@]3(C(=O)OC)c4[nH]c5c([C@@H]6C[C@H]7[C@@]8(C(=O)OC)CO[C@H](N(C)[C@H]8Cc8c6[nH]c6ccccc86)[C@@]76O[C@H]6C)c(OC)ccc5c4CCN([C@@H]2CC(C)=O)[C@@H]13	5.18
5.17	5.01	5.28	< 5.00	C/C=C1/CN(C)[C@H]2Cc3c([nH]c4ccccc34)[C@H](c3ccc4[nH]c5c(c4c3)CCN3C[C@@H]4C[C@H](CC)[C@H]3[C@@]5(C(=O)OC)C4)C[C@H]1[C@]2(CO)C(=O)OC	5.08
5.33	5.37	5.35	5.34	CC[C@H]1C[C@H]2CN3CC[C@@]4(O)C(=Nc5cc(OC)c([C@@H]6C[C@H]7[C@@]8(C(=O)OC)CO[C@H](N(C)[C@H]8Cc8c6[nH]c6ccccc86)[C@@]76O[C@H]6C)cc54)[C@](C(=O)OC)(C2)[C@H]13	5.32
5.35	5.37	5.35	5.31	C/C=C1/CN(C)[C@H]2Cc3c([nH]c4ccccc34)[C@H](c3c(OC)ccc4c5c([nH]c34)[C@]3(C(=O)OC)C[C@H]4C[C@H](CC)[C@@H]3N(CC5)[C@@H]4CO)C[C@H]1[C@]2(CO)C(=O)OC	5.31
5.37	5.46	5.32	5.32	C/C=C1/CN(C)[C@H]2Cc3c([nH]c4ccccc34)[C@H](c3c(OC)ccc4c5c([nH]c34)[C@]3(C(=O)OC)C[C@@H]4C[C@H](CC)[C@@H]3N(CC5)C4)C[C@H]1[C@@]2(CO)C(=O)OC	5.33
5.38	5.35	5.32	5.28	C/C=C1/CN(C)[C@H]2Cc3c([nH]c4ccccc34)[C@H](c3c(OC)ccc4c5c([nH]c34)[C@]3(C(=O)OC)C[C@H]4C[C@H](CC)[C@@H]3N(CC5)C4)C[C@H]1[C@]2(CO)C(=O)OC	5.39
8.36	7.64	7.49	8.14	CC[C@]1(O)C[C@@H]2CN(CCc3c([nH]c4ccccc34)[C@@](C(=O)OC)(c3cc4c(cc3OC)N(C)[C@H]3[C@@](O)(C(=O)OC)[C@H](OC(C)=O)[C@]5(CC)C=CCN6CC[C@]43[C@@H]65)C2)C1 [VINBLASTINE]	5.61
